Columns and labels:
[1] = target: T1, human DP1 receptors (Homo sapiens, UniProt Q13258); assay: cAMP TR-FRET counter screen in C6-glioma cells, DP1; assay type: cell-based; settings: read-out: DP1 KB; Schild KB; C6-glioma cells overexpressing DP1; agonist BW245C
T1 sequence (Q13258 1-359): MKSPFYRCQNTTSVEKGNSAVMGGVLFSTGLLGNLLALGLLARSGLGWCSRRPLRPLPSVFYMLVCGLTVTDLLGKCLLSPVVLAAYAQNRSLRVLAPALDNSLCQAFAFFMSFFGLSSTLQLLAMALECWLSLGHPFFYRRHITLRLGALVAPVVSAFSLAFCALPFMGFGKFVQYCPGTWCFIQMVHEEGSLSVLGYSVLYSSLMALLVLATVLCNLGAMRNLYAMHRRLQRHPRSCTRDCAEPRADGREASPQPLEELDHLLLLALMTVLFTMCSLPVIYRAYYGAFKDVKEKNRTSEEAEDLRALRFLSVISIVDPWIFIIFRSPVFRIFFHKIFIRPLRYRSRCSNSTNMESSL
How it was run: (§1)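 Rat C6 glioma cells stably expressing the human receptor, seeded 4,000/well overnight; 0.5 h in HBSS with 20 μM rolipram at room temperature; test compound for 10 or 50 min, then rising agonist concentrations for 40 min. Lysis, cAMP-d2/anti-cAMP-Cryptate TR-FRET (F665/F590).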

[2] = target: human IP receptors (Homo sapiens, UniProt P43119); assay: cAMP TR-FRET counter screen in C6-glioma cells, IP; assay type: cell-based; settings: read-out: IP KB; Schild KB; C6-glioma cells overexpressing IP; agonist iloprost
How it was run: as §1

Sequence of human IP receptors (P43119 whole entry): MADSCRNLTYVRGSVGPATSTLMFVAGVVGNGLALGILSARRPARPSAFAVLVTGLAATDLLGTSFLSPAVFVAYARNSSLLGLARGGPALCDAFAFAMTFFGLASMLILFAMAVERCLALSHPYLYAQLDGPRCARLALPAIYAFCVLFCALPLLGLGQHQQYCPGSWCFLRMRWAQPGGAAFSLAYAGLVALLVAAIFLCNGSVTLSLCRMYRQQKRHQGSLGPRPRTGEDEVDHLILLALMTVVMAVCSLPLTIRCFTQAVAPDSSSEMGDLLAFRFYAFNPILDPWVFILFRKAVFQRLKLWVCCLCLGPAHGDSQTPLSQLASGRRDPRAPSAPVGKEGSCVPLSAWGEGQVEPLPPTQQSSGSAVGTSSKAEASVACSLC

Kb [1]: 48.3 µM | Kb [2]: 1.7 µM
SMILES: COc1ccc2cc(OCC3(C(=O)O)CN(C(=O)c4ccc(F)cc4)C3)ccc2c1 [PF-04418948]

Reference: publication PMC6633905 (Molecular pharmaceutics, 2018)
